# Assay results taken from ChEMBL document CHEMBL2434893, “Synthesis, DNA binding and anti-leukemic activity of an aminoacyl nucleolipid” (Bioorg Med Chem Lett, 2013).
# Tests used:
# MDA-MB-435 = experiment: Cytotoxicity against human MDA-MB-435 cells assessed as cell growth at 10 uM after 48 hrs by SRB assay relative to control; type: functional; conditions: MDA-MB-435, 48 h, read-out: Activity
# Procedure, shortened: (§1)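 NCI Developmental Therapeutics Program 60-cell-line screen at a single dose of 10 μM. Cells incubated with compound for 48 h at 37 °C before viability determination.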
# ACHN = experiment: Cytotoxicity against human ACHN cells assessed as cell growth at 10 uM after 48 hrs by SRB assay relative to control; type: functional; conditions: read-out: Activity; procedure, shortened: as §1
# NCI-H226 = experiment: Cytotoxicity against human NCI-H226 cells assessed as cell growth at 10 uM after 48 hrs by SRB assay relative to control; type: functional; conditions: NCI-H226, 48 h, read-out: Activity; procedure, shortened: as §1
# U-251 = experiment: Cytotoxicity against human U251 cells assessed as cell growth at 10 uM after 48 hrs by SRB assay relative to control; type: functional; conditions: U-251, 48 h, read-out: Activity
# Procedure, shortened: (§2)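 Single-dose (10 μM) screen run by the NCI Developmental Therapeutics Program on its 60 human cancer cell line panel. Viability was determined after 48 h incubation with the cells at 37 °C.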
# [1] = Binding affinity to GRP78 duplex DNA (unknown origin) assessed as change in melting temperature at 0.2 mM after 36 hrs by thermal denaturation assay
# Procedure, shortened: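 Duplex DNA (1.1 μM) annealed from complementary strands in phosphate buffer (140 mM KCl, 1 mM MgCl₂, 5 mM sodium phosphate, pH 7.2), with ligand 0.2–3.9 mM. Melting followed as % hyperchromicity at 260 nm over 5–90 °C. Tm shift measured against native duplex.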
# MOLT-4 = experiment: Cytotoxicity against human MOLT4 cells assessed as cell growth at 10 uM after 48 hrs by SRB assay relative to control; type: functional; conditions: MOLT-4, 48 h, read-out: Activity; procedure, shortened: as §1
# RXF 393 = experiment: Cytotoxicity against human RXF393 cells assessed as cell growth at 10 uM after 48 hrs by SRB assay relative to control; type: functional; conditions: RXF 393, 48 h, read-out: Activity; procedure, shortened: as §1
# CAKI-1 = experiment: Cytotoxicity against human Caki1 cells assessed as cell growth at 10 uM after 48 hrs by SRB assay relative to control; type: functional; conditions: CAKI-1, 48 h, read-out: Activity; procedure, shortened: as §1
# HCT-116 = experiment: Cytotoxicity against human HCT116 cells assessed as cell growth at 10 uM after 48 hrs by SRB assay relative to control; type: functional; conditions: HCT-116, 48 h, read-out: Activity; procedure, shortened: as §1
# T47D = experiment: Cytotoxicity against human T47D cells assessed as cell growth at 10 uM after 48 hrs by SRB assay relative to control; type: functional; conditions: read-out: Activity; procedure, shortened: as §2
# SK-MEL-5 = experiment: Cytotoxicity against human SK-MEL-5 cells assessed as cell growth at 10 uM after 48 hrs by SRB assay relative to control; type: functional; conditions: SK-MEL-5, 48 h, read-out: Activity; procedure, shortened: as §1
# NCI-H322M = experiment: Cytotoxicity against human NCI-H322M cells assessed as cell growth at 10 uM after 48 hrs by SRB assay relative to control; type: functional; conditions: read-out: Activity; procedure, shortened: as §1
# LOX IMVI = experiment: Cytotoxicity against human LOXIMVI cells assessed as cell growth at 10 uM after 48 hrs by SRB assay relative to control; type: functional; conditions: read-out: Activity; procedure, shortened: as §1
# SF-268 = experiment: Cytotoxicity against human SF268 cells assessed as cell growth at 10 uM after 48 hrs by SRB assay relative to control; type: functional; conditions: SF-268, 48 h, read-out: Activity; procedure, shortened: as §1
# SF-539 = experiment: Cytotoxicity against human SF539 cells assessed as cell growth at 10 uM after 48 hrs by SRB assay relative to control; type: functional; conditions: SF-539, 48 h, read-out: Activity; procedure, shortened: as §1
# HL-60(TB) = experiment: Cytotoxicity against human HL-60(TB) cells assessed as cell growth at 10 uM after 48 hrs by SRB assay relative to control; type: functional; conditions: HL-60, 48 h, read-out: Activity
# Procedure, shortened: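 Single-dose screen run by the NCI Developmental Therapeutics Program on its 60 human cancer cell line panel, leukemia lines included. Cells were exposed to 10 μM ligand and incubated at 37 °C for 48 h. Cell viability was then determined.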
# HT-29 = experiment: Cytotoxicity against human HT-29 cells assessed as cell growth at 10 uM after 48 hrs by SRB assay relative to control; type: functional; conditions: HT-29, 48 h, read-out: Activity; procedure, shortened: as §1
# TK-10 = experiment: Cytotoxicity against human TK10 cells assessed as cell growth at 10 uM after 48 hrs by SRB assay relative to control; type: functional; conditions: TK-10, 48 h, read-out: Activity; procedure, shortened: as §2
# MCF7 = experiment: Cytotoxicity against human MCF7 cells assessed as cell growth at 10 uM after 48 hrs by SRB assay relative to control; type: functional; conditions: MCF7, 48 h, read-out: Activity; procedure, shortened: as §1
# NCI-H522 = experiment: Cytotoxicity against human NCI-H522 cells assessed as cell growth at 10 uM after 48 hrs by SRB assay relative to control; type: functional; conditions: NCI-H522, 48 h, read-out: Activity; procedure, shortened: as §1
# SW-620 = experiment: Cytotoxicity against human SW620 cells assessed as cell growth at 10 uM after 48 hrs by SRB assay relative to control; type: functional; conditions: SW-620, 48 h, read-out: Activity; procedure, shortened: as §2
# NCI-H23 = experiment: Cytotoxicity against human NCI-H23 cells assessed as cell growth at 10 uM after 48 hrs by SRB assay relative to control; type: functional; conditions: NCI-H23, 48 h, read-out: Activity; procedure, shortened: as §1
# M14 = experiment: Cytotoxicity against human M14 cells assessed as cell growth at 10 uM after 48 hrs by SRB assay relative to control; type: functional; conditions: M14, 48 h, read-out: Activity; procedure, shortened: as §1
# OVCAR-4 = experiment: Cytotoxicity against human OVCAR4 cells assessed as cell growth at 10 uM after 48 hrs by SRB assay relative to control; type: functional; conditions: OVCAR-4, 48 h, read-out: Activity; procedure, shortened: as §1
# [2] = Binding affinity to GRP78 duplex DNA (unknown origin) after 36 hrs by gel shift mobility assay
# Procedure, shortened: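 Complementary strands (0.57 μM) annealed in 30% sucrose in TAE buffer (89 mM Tris/acetate, 2.5 mM EDTA, […]), incubated 36 h at 37 °C with ligand at 0, 5, 25, 50, 100 equiv per DNA phosphate (0, 0.2, 0.9, 1.9, 3.9 mM). Run on 24% native PAGE. DNA bands visualized by UV-shadowing at 260 nm. K_D taken from the duplex band ratio with versus without ligand.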
# [3] = Stability in phosphate buffer assessed as formation of guanine-tetraplex structure at 0.2 to 3.9 mM at 25 degC by CD spectrophotometric analysis; type: physicochemical; conditions: 3900 µM
# Procedure, shortened: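 GRP78 DNA duplex was annealed from complementary single strands in phosphate binding buffer (140 mM KCl, 1 mM MgCl₂, 5 mM Na₂HPO₄, pH 7.2), then titrated with ligand at 0.2–3.9 mM. CD spectra were recorded, and molar ellipticity was followed at the 260–280 nm maximum and the 248 nm minimum.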
# SK-OV-3 = experiment: Cytotoxicity against human SKOV3 cells assessed as cell growth at 10 uM after 48 hrs by SRB assay relative to control; type: functional; conditions: SK-OV-3, 48 h, read-out: Activity; procedure, shortened: as §2
# CCRF-CEM = experiment: Cytotoxicity against human CCRF-CEM cells assessed as cell growth at 10 uM after 48 hrs by SRB assay relative to control; type: functional; conditions: read-out: Activity; procedure, shortened: as §1
smiles,measurement,setting,value
CCCCCCCCCCCCCCCC(=O)O[C@@H]1[C@H](OC(=O)CCCCCCCCCCCCCCC)[C@@H](C(=O)N[C@@H](CCCCN)C(=O)OC)O[C@H]1n1cnc2c(=O)[nH]c(NC(=O)C(C)C)nc21.Cl,growth at 10 µM,MDA-MB-435,99.7%
same,growth at 10 µM,ACHN,102%
same,growth at 10 µM,NCI-H226,102%
same,growth at 10 µM,U-251,90.2%
same,ΔTm,[1],4 °C
same,growth at 10 µM,MOLT-4,93.4%
same,growth at 10 µM,RXF 393,105%
same,growth at 10 µM,CAKI-1,94%
same,growth at 10 µM,HCT-116,85.4%
same,growth at 10 µM,T47D,88.2%
same,growth at 10 µM,SK-MEL-5,101%
same,growth at 10 µM,NCI-H322M,89.6%
same,growth at 10 µM,LOX IMVI,93.5%
same,growth at 10 µM,SF-268,97.1%
same,growth at 10 µM,SF-539,103%
same,growth at 10 µM,HL-60(TB),98.3%
same,growth at 10 µM,HT-29,98.2%
same,growth at 10 µM,TK-10,101%
same,growth at 10 µM,MCF7,96.4%
same,growth at 10 µM,NCI-H522,84.4%
same,growth at 10 µM,SW-620,104%
same,growth at 10 µM,NCI-H23,97.8%
same,growth at 10 µM,M14,93.7%
same,growth at 10 µM,OVCAR-4,120%
same,Kd,[2],700 µM
same,Stability,[3],Stable
same,growth at 10 µM,SK-OV-3,99.4%
same,growth at 10 µM,CCRF-CEM,86%
